Published values from different studies.
Lines come from different studies, so protocols differ. In brackets after ≈: the same amount, converted by molar mass.

| SMILES | tested on | assay | test system | conditions | endpoint | value |
| --- | --- | --- | --- | --- | --- | --- |
| CCCCCOc1ccc(-c2cc(-c3ccc(C(=O)N[C@H]4C[C@@H](O)[C@@H](O)NC(=O)[C@@H]5[C@@H](O)[C@@H](C)CN5C(=O)[C@H]([C@H](O)CC(N)=O)NC(=O)[C@H]([C@H](O)[C@@H](O)c5ccc(O)c(OS(=O)(=O)O)c5)NC(=O)[C@@H]5C[C@@H](O)CN5C(=O)[C@H]([C@@H](C)O)NC4=O)cc3)no2)cc1 | Lodderomyces parapsilosis | biofilm formation |  | 16 µg/mL | inhibition | 49% |
| OC(Cn1cncn1)(Cn1cncn1)c1ccc(F)cc1F | Aspergillus niger | microbial growth | ATCC16404 |  | MIC | 128 µg/mL (≈ 418 µM) |
| O=C(c1ccc(F)cc1)c1c[nH]c2ncc(-c3ccnc(N4CCNCC4)c3)cc12 | MRC5 | cell growth or viability, MTT |  | 10 µM, 48 h | viability | 90.1% |
| Nc1ccn(C[C@@H](CO)OCP(=O)(O)O)c(=O)n1 | Human alphaherpesvirus 1 | cytopathic effect | HEL |  | EC50 | 2000 nM |
| O=c1c2ccccc2[se]n1-c1ccccc1 | MRC5 | cell growth or viability, MTT |  | 125 µM, 72 h | inhibition | 56% |
| COc1ccc(C(=O)c2c[nH]c3ncc(-c4ccc(N5CCN(C(=O)OC(C)(C)C)CC5)nc4)cc23)cc1 | MRC5 | cell growth or viability, MTT |  | 10 µM, 48 h | viability | 80.2% |
| CN[C@H](CC(C)C)C(=O)N[C@H]1C(=O)N[C@@H](CC(N)=O)C(=O)N[C@H]2C(=O)N[C@H]3C(=O)N[C@H](C(=O)N[C@H](C(=O)O)c4cc(O)cc(O)c4-c4cc3ccc4O)[C@H](O)c3ccc(c(Cl)c3)Oc3cc2cc(c3O[C@@H]2O[C@H](CO)[C@@H](O)[C@H](O)[C@H]2O[C@H]2C[C@](C)(N)[C@H](O)[C@H](C)O2)Oc2ccc(cc2Cl)[C@H]1O | Bacteroides fragilis | microbial growth, agar dilution |  | 48 h | MIC | > 16 µg/mL |
| [O-][N+]1=C(c2ccc(Cl)cc2)C2=NCCN2c2ccccc21 | Bacteroides fragilis | microbial growth |  |  | MIC50 | ≤ 0.06 µg/mL |
